From ChEMBL document CHEMBL1152748, “Inhibition of iNOS and COX-2 in human whole blood ex vivo and monocyte-macrophage J774 cells by a new group of aminothiopyrimidone derivatives” (Bioorg Med Chem, 2009)

Experiments:
[1] = target: T1, Prostaglandin G/H synthase 2 (Mus musculus) (UniProt Q05769); experiment: Activation of COX2 in LPS-stimulated mouse J774 cells assessed as stimulation of PGE2 production by […]; assay type: cell-based; set-up: concentration or dose not given beside the values
T1 sequence (whole entry): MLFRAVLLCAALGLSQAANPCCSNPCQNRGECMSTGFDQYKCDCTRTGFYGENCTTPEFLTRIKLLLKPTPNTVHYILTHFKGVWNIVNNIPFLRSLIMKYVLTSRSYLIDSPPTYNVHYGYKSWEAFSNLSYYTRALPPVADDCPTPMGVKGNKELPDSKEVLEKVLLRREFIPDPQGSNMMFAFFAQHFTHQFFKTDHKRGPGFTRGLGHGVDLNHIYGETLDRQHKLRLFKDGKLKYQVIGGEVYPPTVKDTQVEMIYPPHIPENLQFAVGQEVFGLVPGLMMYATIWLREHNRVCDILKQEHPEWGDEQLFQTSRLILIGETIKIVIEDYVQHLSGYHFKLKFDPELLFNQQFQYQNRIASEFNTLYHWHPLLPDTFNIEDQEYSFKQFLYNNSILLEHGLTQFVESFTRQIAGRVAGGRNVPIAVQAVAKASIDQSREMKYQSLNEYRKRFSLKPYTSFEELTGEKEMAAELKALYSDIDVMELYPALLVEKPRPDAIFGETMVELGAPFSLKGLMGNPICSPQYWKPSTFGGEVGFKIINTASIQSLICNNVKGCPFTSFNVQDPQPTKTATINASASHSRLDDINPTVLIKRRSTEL
Method in brief: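 Mouse J774 monocyte-macrophages in DMEM/10% FCS, plated at 2.5×10^5 cells/ml and adhered 24 h. Stimulated with LPS 5 µg/ml for 72 h with compound (10 µM, DMSO vehicle). Supernatant PGE2 by competitive peroxidase EIA at 450 nm (50–6400 pg/ml) against vehicle control. Mean ± SEM, three experiments in triplicate.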

[2] = target: T2, Nitric oxide synthase, inducible (Mus musculus) (UniProt P29477); experiment: Activation of iNOS in LPS-stimulated mouse J774 cells assessed as stimulation of nitric oxide generation at 10 uM; assay type: cell-based
T2 sequence (whole entry): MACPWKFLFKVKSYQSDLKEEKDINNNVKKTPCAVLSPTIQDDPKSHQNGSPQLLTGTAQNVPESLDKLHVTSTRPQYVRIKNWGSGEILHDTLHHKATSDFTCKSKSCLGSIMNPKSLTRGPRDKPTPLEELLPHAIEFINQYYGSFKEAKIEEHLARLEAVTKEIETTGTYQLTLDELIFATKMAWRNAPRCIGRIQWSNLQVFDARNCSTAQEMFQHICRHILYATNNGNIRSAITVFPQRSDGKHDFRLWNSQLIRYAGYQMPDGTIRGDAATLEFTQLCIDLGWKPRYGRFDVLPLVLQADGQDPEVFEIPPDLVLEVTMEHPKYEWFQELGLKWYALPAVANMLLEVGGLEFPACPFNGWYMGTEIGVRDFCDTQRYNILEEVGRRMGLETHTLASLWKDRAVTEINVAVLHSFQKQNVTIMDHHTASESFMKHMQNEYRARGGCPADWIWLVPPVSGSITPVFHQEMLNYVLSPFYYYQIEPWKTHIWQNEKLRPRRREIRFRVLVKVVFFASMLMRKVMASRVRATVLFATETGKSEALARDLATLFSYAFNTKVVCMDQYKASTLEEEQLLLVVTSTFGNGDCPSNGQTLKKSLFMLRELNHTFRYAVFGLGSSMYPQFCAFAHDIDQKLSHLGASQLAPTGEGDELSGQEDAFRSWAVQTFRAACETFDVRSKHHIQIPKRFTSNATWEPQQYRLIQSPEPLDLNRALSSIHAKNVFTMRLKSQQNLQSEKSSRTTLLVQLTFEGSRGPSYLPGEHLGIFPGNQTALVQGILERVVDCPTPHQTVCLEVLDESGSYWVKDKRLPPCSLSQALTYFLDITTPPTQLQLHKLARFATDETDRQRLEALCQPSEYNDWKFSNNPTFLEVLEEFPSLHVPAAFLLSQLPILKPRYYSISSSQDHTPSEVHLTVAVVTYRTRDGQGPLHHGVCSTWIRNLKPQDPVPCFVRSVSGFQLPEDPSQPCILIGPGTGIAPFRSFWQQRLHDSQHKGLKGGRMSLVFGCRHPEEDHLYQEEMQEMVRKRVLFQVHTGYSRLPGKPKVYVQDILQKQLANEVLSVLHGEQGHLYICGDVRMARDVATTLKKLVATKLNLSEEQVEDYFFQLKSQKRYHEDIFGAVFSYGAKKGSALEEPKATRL
Method in brief: (§1)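 J774 cells plated at 2.5×10^5 cells/ml, adhered 24 h, then given LPS 5 µg/ml for 72 h with compound at 10 µM (DMSO vehicle). Supernatant nitrite measured by Griess reaction, 10 min at room temperature, absorbance at 550 nm against sodium nitrite standard (detection limit 1 µM). NGMMA 500 µM served as control. Mean ± SEM, three experiments in triplicate.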

[3] = target: T3, Prostaglandin G/H synthase 2 (Homo sapiens) (UniProt P35354); experiment: Activation of COX2 in LPS-stimulated human whole blood assessed as stimulation of PGE2 production at 10 uM […]; assay type: tissue-based
T3 sequence (whole entry): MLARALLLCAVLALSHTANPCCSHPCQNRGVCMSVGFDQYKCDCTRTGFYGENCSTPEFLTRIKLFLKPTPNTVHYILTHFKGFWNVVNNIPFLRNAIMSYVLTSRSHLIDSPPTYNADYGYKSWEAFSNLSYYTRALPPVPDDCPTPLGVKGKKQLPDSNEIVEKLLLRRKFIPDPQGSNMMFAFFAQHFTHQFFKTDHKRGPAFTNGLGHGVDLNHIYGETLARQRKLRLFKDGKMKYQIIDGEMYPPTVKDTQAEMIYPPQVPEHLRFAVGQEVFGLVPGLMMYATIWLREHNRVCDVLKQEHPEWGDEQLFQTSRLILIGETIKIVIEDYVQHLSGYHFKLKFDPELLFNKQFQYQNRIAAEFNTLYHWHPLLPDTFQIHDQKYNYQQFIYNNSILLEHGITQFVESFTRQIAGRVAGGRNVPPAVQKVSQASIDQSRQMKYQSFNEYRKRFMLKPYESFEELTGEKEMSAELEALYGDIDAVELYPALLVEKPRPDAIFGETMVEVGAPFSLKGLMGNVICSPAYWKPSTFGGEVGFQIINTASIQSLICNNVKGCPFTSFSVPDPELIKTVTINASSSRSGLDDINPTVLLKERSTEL
Method in brief: (§2)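 Heparinized (10 IU) whole blood from young healthy volunteers, drawn 48 h after 300 mg oral aspirin to suppress platelet COX-1. 1 ml aliquots; compound added in DMSO (final 10 µM) before LPS 10 µg/ml, 24 h at 37 °C. Plasma stored at -70 °C, PGE2 by competitive peroxidase EIA at 450 nm (range 50–6400 pg/ml). Mean ± SEM, three experiments in triplicate.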

[4] = target: T2, Nitric oxide synthase, inducible (Mus musculus); experiment: Inhibition of iNOS in LPS-stimulated mouse J774 cells assessed as inhibition of nitric oxide generation at 10 uM; assay type: cell-based; method in brief: as §1
[5] = target: T3, Prostaglandin G/H synthase 2 (Homo sapiens); conditions: Blood, at 10 µM
[6] = target: T4, Prostaglandin G/H synthase 2 (Homo sapiens, UniProt P35354); experiment: Inhibition of COX2 in LPS-stimulated human whole blood assessed as inhibition of PGE2 production by […]; assay type: tissue-based; method in brief: as §2
T4 sequence (P35354 whole entry): T3 sequence (whole entry)

Activity [1] [%]	Activity [2] [%]	Activity [3] [%]	inhibition [4] [%]	inhibition [5] [%]	IC50 [6] [µM]	SMILES
346	11	205				Cc1sc2nc(SC(C(=O)O)c3ccccc3)n(N)c(=O)c2c1C (stereo unspecified)
			90			COc1ccc2c(c1)c(CC(=O)O)c(C)n2C(=O)c1ccc(Cl)cc1
52	10	6				CC(Sc1nc2c(sc3ccccc32)c(=O)n1N)C(=O)O (stereo unspecified)
			100	100	3.4	CS(=O)(=O)Nn1c(Sc2ccc([N+](=O)[O-])cc2[N+](=O)[O-])nc2sc(-c3ccccc3)cc2c1=O
250	52	90				CC(Sc1nc2sc(-c3ccccc3)cc2c(=O)n1N)C(=O)O (stereo unspecified)
			70	90		Nn1c(SC2CCCCC2)nc2sc(-c3ccccc3)cc2c1=O
180	35	28				CC(Sc1nc2c([nH]c3ccccc32)c(=O)n1N)C(=O)O (stereo unspecified)
			96			Cc1ccc(-c2cc(C(F)(F)F)nn2-c2ccc(S(N)(=O)=O)cc2)cc1
			60	75		Nn1c(Sc2ccc([N+](=O)[O-])cc2[N+](=O)[O-])nc2sc(-c3ccccc3)cc2c1=O
			50	88	5.8	CC(Sc1nc2ccccc2c(=O)n1N)C(=O)O (stereo unspecified)
			38	70	7	Nn1c(SC(C(=O)O)c2ccccc2)nc2ccc(Br)cc2c1=O (stereo unspecified)
			55			Nn1c(SC(C(=O)O)c2ccccc2)nc2ccsc2c1=O (stereo unspecified)
30	5	21				Nn1c(SC(C(=O)O)c2ccccc2)nc2ccccc2c1=O (stereo unspecified)
